Test results as given in ChEMBL document CHEMBL1145117, “Structures and cytotoxic properties of trichoverroids and their macrolide analogues produced by saltwater culture of Myrothecium verrucaria” (J Med Chem, 2003).

Experiments:
[1] = system: UACC-62; experiment: In vitro antitumor activity against melanoma UACC-62 tumor cell lines; format: functional, cell-based, Homo sapiens; settings: uacc-62
[2] = system: COLO 205; experiment: In vitro antitumor activity against colon COLO 205 tumor cell lines; format: functional, cell-based, Homo sapiens; settings: colo 205
[3] = system: MDA-MB-435; experiment: In vitro antitumor activity against breast MDA-MB-435 tumor cell lines; format: functional, cell-based, Homo sapiens; settings: mda-mb-435
[4] = system: MCF7; experiment: In vitro antitumor activity against breast MCF-7 tumor cell lines; format: functional, cell-based, Homo sapiens; settings: mcf7
[5] = system: HCT-15; experiment: In vitro antitumor activity against colon HCT-15 tumor cell lines; format: functional, cell-based, Homo sapiens; settings: hct-15
[6] = system: SK-MEL-2; experiment: In vitro antitumor activity against melanoma SK-MEL-2 tumor cell lines; format: functional, cell-based, Homo sapiens; settings: sk-mel-2
[7] = system: RXF 393; experiment: In vitro antitumor activity against renal RXF 393 tumor cell lines; format: functional, cell-based, Homo sapiens; settings: rxf 393
[8] = system: MOLT-4; experiment: In vitro antitumor activity against leukemia MOLT-4 tumor cell lines; format: functional, cell-based, Homo sapiens; settings: molt-4
[9] = system: M14; experiment: In vitro antitumor activity against melanoma M14 tumor cell lines; format: functional, cell-based, Homo sapiens; settings: m14
[10] = species: Homo sapiens; experiment: Concentration giving 500 zone units against H116 colon tumor cell lines; format: functional
How it was run: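 Disk diffusion soft agar colony formation assay on human H116 colon tumor cells. Each sample was applied to a disk as 15 µL, and activity was read as zone units. The value is the sample concentration that gave 500 zone units.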

[11] = system: HL-60; experiment: In vitro antitumor activity against leukemia HL-60(TB) tumor cell lines; format: functional, cell-based, Homo sapiens; settings: hl-60
[12] = system: CCRF-CEM; experiment: In vitro antitumor activity against leukemia CCRF-CEM tumor cell lines; format: functional, cell-based, Homo sapiens; settings: ccrf-cem
[13] = system: A498; experiment: In vitro antitumor activity against renal A498 tumor cell lines; format: functional, cell-based, Homo sapiens; settings: a498
[14] = system: 786-0; experiment: In vitro antitumor activity against renal 786-0 tumor cell lines; format: functional, cell-based, Homo sapiens
[15] = system: HCT-116; experiment: In vitro antitumor activity against colon HCT116 tumor cell lines; format: functional, cell-based, Homo sapiens; settings: hct-116
[16] = system: NCI-H522; experiment: In vitro antitumor activity against NSCL NCI-H522 tumor cell lines; format: functional, cell-based, Homo sapiens; settings: nci-h522
[17] = system: NCI-H226; experiment: In vitro antitumor activity against NSCL NCI-H226 tumor cell lines; format: functional, cell-based, Homo sapiens; settings: nci-h226
[18] = system: A549; experiment: In vitro antitumor activity against NSCL A549/ATCC tumor cell lines; format: functional, cell-based, Homo sapiens; settings: a549
[19] = system: MDA-N; experiment: In vitro antitumor activity against breast MDA-N tumor cell lines; format: functional, cell-based, Homo sapiens; settings: mda-n

Row | Structure (SMILES) | IC50 [1] | IC50 [2] | IC50 [3] | IC50 [4] | IC50 [5] | IC50 [6] | IC50 [7] | IC50 [8] | IC50 [9] | Concentration [10] | IC50 [11] | IC50 [12] | IC50 [13] | IC50 [14] | IC50 [15] | IC50 [16] | IC50 [17] | IC50 [18] | IC50 [19]
1 | CC1=C[C@H]2O[C@@H]3[C@H](O)[C@H]4OC(=O)/C=C\C=C\[C@H]([C@@H](C)O)OCC/C(C)=C/C(=O)OC[C@@]2(CC1)[C@]4(C)[C@]31CO1 | 9 nM | > 10000 nM | 4 nM | > 10000 nM | > 10000 nM | > 10000 nM | 57 nM | > 10000 nM | < 1 nM | 0.14 µg/mL | 10 nM | > 10000 nM | 9 nM | 59 nM | < 1 nM | > 10000 nM | 7 nM | – | –
2 | CC1=C[C@H]2O[C@@H]3C[C@H]4OC(=O)/C=C\C=C\[C@H]([C@H](C)O)OCC/C(C)=C/C(=O)OC[C@@]2(CC1)[C@]4(C)[C@]31CO1 | – | – | – | – | – | – | – | – | – | 8.6 µg/mL | – | – | – | – | – | – | – | – | –
3 | CC(=O)OC(C)[C@@H](O)/C=C/C=C\C(=O)O[C@@H]1CC2O[C@@H]3C=C(C)CC[C@]3(COC(=O)/C=C(\C)CCO)[C@]1(C)[C@]21CO1 (stereo partly drawn) [13`-ACETYLTRICHOVERRIN B] | 9560 nM | 612 nM | 2260 nM | > 10000 nM | > 10000 nM | > 10000 nM | > 10000 nM | > 10000 nM | 9000 nM | 31 µg/mL | > 10000 nM | > 10000 nM | 2380 nM | > 10000 nM | > 10000 nM | 1210 nM | 4870 nM | 9770 nM | 5080 nM
4 | CC1=C[C@H]2O[C@@H]3C[C@H]4OC(=O)/C=C\C=C\[C@H]([C@H](C)O)OCC[C@@H](C)[C@H](O)C(=O)OC[C@@]2(CC1)[C@]4(C)[C@]31CO1 [(6'R,13'S) ISORORIDIN A] | 2 nM | 8 nM | 31 nM | > 10000 nM | > 10000 nM | > 10000 nM | 10 nM | > 10000 nM | 10 nM | 0.9 µg/mL | > 10000 nM | > 10000 nM | 6 nM | > 10000 nM | > 10000 nM | 95 nM | – | > 10000 nM | 8 nM
5 | CC1=C[C@H]2O[C@@H]3C[C@H]4OC(=O)/C=C\C=C\[C@H]([C@@H](C)O)OCC[C@@H](C)[C@H](O)C(=O)OC[C@@]2(CC1)[C@]4(C)[C@]31CO1 [RORIDIN A] | 5 nM | 3 nM | 6 nM | > 10000 nM | > 10000 nM | 3 nM | 2 nM | > 10000 nM | < 1 nM | 0.78 µg/mL | > 10000 nM | > 10000 nM | 316 nM | 40 nM | > 10000 nM | < 1 nM | 3 nM | > 10000 nM | 3 nM
6 | CC1=C[C@H]2O[C@@H]3[C@H](O)[C@H]4OC(=O)/C=C\C=C\[C@H]([C@H](C)O)OCC/C(C)=C/C(=O)OC[C@@]2(CC1)[C@]4(C)[C@]31CO1 [RORIDIN L] | 18 nM | 13 nM | 20 nM | > 10000 nM | > 10000 nM | 24 nM | > 10000 nM | > 10000 nM | 24 nM | 1.3 µg/mL | > 10000 nM | > 10000 nM | 19 nM | – | > 10000 nM | 21 nM | 91 nM | > 10000 nM | 21 nM
7 | CC1=C[C@H]2O[C@@H]3[C@H](O)[C@H]4OC(=O)/C=C\C=C\[C@@H]5O[C@H](C/C(C)=C/C(=O)OC[C@@]2(CC1)[C@]4(C)[C@]31CO1)O[C@H]5C [RORIDIN M] | 409 nM | – | 137 nM | > 10000 nM | 483 nM | 260 nM | 2180 nM | > 10000 nM | 75 nM | 41 µg/mL | > 10000 nM | > 10000 nM | 583 nM | > 10000 nM | 75 nM | 26 nM | 157 nM | > 10000 nM | 83 nM
8 | CC1=C[C@H]2OC3C[C@@H](OC(=O)/C=C\C=C\[C@H](O)[C@H](C)O)[C@](C)([C@@]2(COC(=O)/C=C(\C)CCO)CC1)[C@]31CO1 [TRICHOVERRIN A] | > 10000 nM | 1310 nM | 2700 nM | > 10000 nM | > 10000 nM | 7540 nM | > 10000 nM | > 10000 nM | 7870 nM | 163 µg/mL | > 10000 nM | > 10000 nM | 6960 nM | > 10000 nM | > 10000 nM | 936 nM | 8410 nM | 5440 nM | 7780 nM
9 | CC1=C[C@H]2OC3C[C@@H](OC(=O)/C=C\C=C\[C@H](O)[C@@H](C)O)[C@](C)([C@@]2(COC(=O)/C=C(\C)CCO)CC1)[C@]31CO1 [TRICHOVERRIN B] | > 10000 nM | 4020 nM | 5490 nM | > 10000 nM | > 10000 nM | 8910 nM | > 10000 nM | > 10000 nM | 7100 nM | 175 µg/mL | > 10000 nM | > 10000 nM | 8160 nM | > 10000 nM | > 10000 nM | 904 nM | 6930 nM | 6210 nM | > 10000 nM
10 | CC1=C[C@H]2O[C@@H]3C[C@H]4OC(=O)/C=C\C=C\C(=O)OCC[C@@H](C)[C@H](O)C(=O)OC[C@@]2(CC1)[C@]4(C)[C@]31CO1 [VERRUCARIN A] | 5 nM | < 1 nM | 4 nM | 1200 nM | 8100 nM | 8 nM | > 10000 nM | > 10000 nM | < 1 nM | 0.78 µg/mL | > 10000 nM | > 10000 nM | 3 nM | – | > 10000 nM | < 1 nM | 4 nM | > 10000 nM | 82 nM
11 | CC1=C[C@H]2O[C@@H]3[C@H](O)[C@H]4OC(=O)/C=C\C=C\C(=O)OCC/C(C)=C/C(=O)OC[C@@]2(CC1)[C@]4(C)[C@]31CO1 [VERRUCARRIN M] | 57 nM | 7 nM | 14 nM | > 10000 nM | 73 nM | 37 nM | 84 nM | > 10000 nM | 8 nM | 30 µg/mL | > 10000 nM | > 10000 nM | 53 nM | > 10000 nM | – | < 1 nM | 33 nM | – | 14 nM
